From ChEMBL document CHEMBL4196021, “Targeting G-quadruplex DNA structures in the telomere and oncogene promoter regions by benzimidazole‒carbazole ligands” (Eur J Med Chem, 2018)
The source made the active and inactive calls. The calls are words filed in the database; no cut-off is given here.

What follows are compounds tested on Quadruplex DNA (assay: Binding affinity to human c-Kit1 G-quadruplex DNA at 0.6 uM after 5 mins in presence of KCl by fluorescence spectroscopic method).
Assay type: nucleic-acid assay
Outline: (§1)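 Fluorescence titration at 25 °C with 0.6 µM ligand in 10 mM Tris-HCl pH 7.4, 100 mM KCl, 0.1 mM EDTA. Preformed G4 DNA was added stepwise, with 5 min incubation before each spectrum. Excitation 330 nm; emission 350–550 nm, slit 5 nm.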

| SMILES | Activity |
| --- | --- |
| C[N+]1(CCCCN2CCOCC2)CCN(CCCCn2c3ccc(-c4nc5ccc(N6CCOCC6)cc5[nH]4)cc3c3cc(-c4nc5ccc(N6CCOCC6)cc5[nH]4)ccc32)CC1 | Active |

What follows are compounds tested on Quadruplex DNA (assay: Binding affinity to human c-Myc G-quadruplex DNA at 0.6 uM after 5 mins in presence of KCl by fluorescence spectroscopic method).
Assay type: nucleic-acid assay
Outline: as §1

| SMILES | Activity |
| --- | --- |
| C[N+]1(CCCCN2CCOCC2)CCN(CCCCn2c3ccc(-c4nc5ccc(N6CCOCC6)cc5[nH]4)cc3c3cc(-c4nc5ccc(N6CCOCC6)cc5[nH]4)ccc32)CC1 | Active |

Each compound was assayed on Quadruplex DNA (assay: Binding affinity to human telomeric G-quadruplex DNA at 0.6 uM after 5 mins in presence of KCl by fluorescence spectroscopic method).
Assay type: nucleic-acid assay
Outline: as §1

| SMILES | Activity |
| --- | --- |
| C[N+]1(CCCCN2CCOCC2)CCN(CCCCn2c3ccc(-c4nc5ccc(N6CCOCC6)cc5[nH]4)cc3c3cc(-c4nc5ccc(N6CCOCC6)cc5[nH]4)ccc32)CC1 | Active |

What follows are compounds tested on Quadruplex DNA (assay: Binding affinity to human Bcl2 G-quadruplex DNA at 0.6 uM after 5 mins in presence of KCl by fluorescence spectroscopic method).
Assay type: nucleic-acid assay
Outline: as §1

| SMILES | Activity |
| --- | --- |
| C[N+]1(CCCCN2CCOCC2)CCN(CCCCn2c3ccc(-c4nc5ccc(N6CCOCC6)cc5[nH]4)cc3c3cc(-c4nc5ccc(N6CCOCC6)cc5[nH]4)ccc32)CC1 | Active |

Each compound was assayed on Quadruplex DNA (assay: Binding affinity to human c-Kit2 G-quadruplex DNA at 0.6 uM after 5 mins in presence of KCl by fluorescence spectroscopic method).
Assay type: nucleic-acid assay
Outline: as §1

| SMILES | Activity |
| --- | --- |
| C[N+]1(CCCCN2CCOCC2)CCN(CCCCn2c3ccc(-c4nc5ccc(N6CCOCC6)cc5[nH]4)cc3c3cc(-c4nc5ccc(N6CCOCC6)cc5[nH]4)ccc32)CC1 | Active |

What follows are compounds tested on Quadruplex DNA (assay: Binding affinity to human VEGF G-quadruplex DNA at 0.6 uM after 5 mins in presence of KCl by fluorescence spectroscopic method).
Assay type: nucleic-acid assay
Outline: as §1

| SMILES | Activity |
| --- | --- |
| C[N+]1(CCCCN2CCOCC2)CCN(CCCCn2c3ccc(-c4nc5ccc(N6CCOCC6)cc5[nH]4)cc3c3cc(-c4nc5ccc(N6CCOCC6)cc5[nH]4)ccc32)CC1 | Active |

Each compound was assayed on Quadruplex DNA (assay: Induction of conformational changes in human telomeric G-quadruplex DNA assessed as inversion from potassium ion stabilized hybrid type mixed parallel/antiparallel G-quadruplex to stable telomere parallel-stranded G-quadruplex after 5 mins in presence of KCl by CD spectroscopic method).
Assay type: nucleic-acid assay
Outline: (§2)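 CD spectra of 5 µM G4 DNA in 10 mM Tris-HCl pH 7.4, 100 mM KCl, 0.1 mM EDTA, with or without ligand. Mixtures were heated 95 °C for 5 min and slowly cooled to room temperature. Recorded 200–400 nm at 25 °C, 100 nm/min, 2 s response, 1 cm cell; average of three scans.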

| SMILES | Activity |
| --- | --- |
| C[N+]1(CCCCN2CCOCC2)CCN(CCCCn2c3ccc(-c4nc5ccc(N6CCOCC6)cc5[nH]4)cc3c3cc(-c4nc5ccc(N6CCOCC6)cc5[nH]4)ccc32)CC1 | inactive |

These compounds were tested on Quadruplex DNA (assay: Induction of conformational changes in human Bcl2 G-quadruplex DNA assessed as inversion from potassium ion stabilized hybrid type mixed parallel/antiparallel G-quadruplex to stable telomere parallel-stranded G-quadruplex after 5 mins in presence of KCl by CD spectroscopic method).
Assay type: nucleic-acid assay
Outline: as §2

| SMILES | Activity |
| --- | --- |
| C[N+]1(CCCCN2CCOCC2)CCN(CCCCn2c3ccc(-c4nc5ccc(N6CCOCC6)cc5[nH]4)cc3c3cc(-c4nc5ccc(N6CCOCC6)cc5[nH]4)ccc32)CC1 | inactive |

What follows are compounds tested on Quadruplex DNA (assay: Binding affinity to human c-Myc G-quadruplex DNA assessed as stabilization of parallel stranded topology after 5 mins in presence of KCl by CD spectroscopic method).
Assay type: nucleic-acid assay
Outline: as §2

| SMILES | Activity |
| --- | --- |
| C[N+]1(CCCCN2CCOCC2)CCN(CCCCn2c3ccc(-c4nc5ccc(N6CCOCC6)cc5[nH]4)cc3c3cc(-c4nc5ccc(N6CCOCC6)cc5[nH]4)ccc32)CC1 | Active |

The compounds below were run on Quadruplex DNA (assay: Binding affinity to human c-Kit1 G-quadruplex DNA assessed as stabilization of parallel stranded topology after 5 mins in presence of KCl by CD spectroscopic method).
Assay type: nucleic-acid assay
Outline: as §2

| SMILES | Activity |
| --- | --- |
| C[N+]1(CCCCN2CCOCC2)CCN(CCCCn2c3ccc(-c4nc5ccc(N6CCOCC6)cc5[nH]4)cc3c3cc(-c4nc5ccc(N6CCOCC6)cc5[nH]4)ccc32)CC1 | Active |

These compounds were tested on Quadruplex DNA (assay: Binding affinity to human c-Kit2 G-quadruplex DNA assessed as stabilization of parallel stranded topology after 5 mins in presence of KCl by CD spectroscopic method).
Assay type: nucleic-acid assay
Outline: as §2

| SMILES | Activity |
| --- | --- |
| C[N+]1(CCCCN2CCOCC2)CCN(CCCCn2c3ccc(-c4nc5ccc(N6CCOCC6)cc5[nH]4)cc3c3cc(-c4nc5ccc(N6CCOCC6)cc5[nH]4)ccc32)CC1 | Active |

The compounds below were run on Quadruplex DNA (assay: Binding affinity to human VEGF G-quadruplex DNA assessed as stabilization of parallel stranded topology after 5 mins in presence of KCl by CD spectroscopic method).
Assay type: nucleic-acid assay
Outline: as §2

| SMILES | Activity |
| --- | --- |
| C[N+]1(CCCCN2CCOCC2)CCN(CCCCn2c3ccc(-c4nc5ccc(N6CCOCC6)cc5[nH]4)cc3c3cc(-c4nc5ccc(N6CCOCC6)cc5[nH]4)ccc32)CC1 | Active |

What follows are compounds tested against Quadruplex DNA (assay: Displacement of thiazole orange from human telomeric G-quadruplex DNA after 5 mins in presence of KCl by fluorescence assay).
Assay type: nucleic-acid assay
Outline: (§3)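 Thiazole orange displacement from a G4 DNA–TO complex (1 µM TO + 0.5 µM G4 DNA) in 10 mM Tris-HCl pH 7.4, 100 mM KCl, 0.1 mM EDTA. Ligand was added in increasing steps, with 5 min incubation each. Fluorescence read at ex 501/em 531 nm; % displacement = 100 − (Ft/F0 × 100). DC50 is the ligand concentration giving 50% displacement, read from plots; average of two independent experiments.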

| SMILES | DC50 [nM] |
| --- | --- |
| C[N+]1(CCCCN2CCOCC2)CCN(CCCCn2c3ccc(-c4nc5ccc(N6CCOCC6)cc5[nH]4)cc3c3cc(-c4nc5ccc(N6CCOCC6)cc5[nH]4)ccc32)CC1 | > 3000 |

The compounds below were run against Quadruplex DNA (assay: Displacement of thiazole orange from human c-Myc G-quadruplex DNA after 5 mins in presence of KCl by fluorescence assay).
Assay type: nucleic-acid assay
Outline: as §3

| SMILES | DC50 [nM] |
| --- | --- |
| C[N+]1(CCCCN2CCOCC2)CCN(CCCCn2c3ccc(-c4nc5ccc(N6CCOCC6)cc5[nH]4)cc3c3cc(-c4nc5ccc(N6CCOCC6)cc5[nH]4)ccc32)CC1 | > 3000 |

Each compound was assayed against Quadruplex DNA (assay: Displacement of thiazole orange from human Bcl2 G-quadruplex DNA after 5 mins in presence of KCl by fluorescence assay).
Assay type: nucleic-acid assay
Outline: as §3

| SMILES | DC50 [nM] |
| --- | --- |
| C[N+]1(CCCCN2CCOCC2)CCN(CCCCn2c3ccc(-c4nc5ccc(N6CCOCC6)cc5[nH]4)cc3c3cc(-c4nc5ccc(N6CCOCC6)cc5[nH]4)ccc32)CC1 | > 3000 |

These compounds were tested against Quadruplex DNA (assay: Displacement of thiazole orange from human c-Kit1 G-quadruplex DNA after 5 mins in presence of KCl by fluorescence assay).
Assay type: nucleic-acid assay
Outline: as §3

| SMILES | DC50 [nM] |
| --- | --- |
| C[N+]1(CCCCN2CCOCC2)CCN(CCCCn2c3ccc(-c4nc5ccc(N6CCOCC6)cc5[nH]4)cc3c3cc(-c4nc5ccc(N6CCOCC6)cc5[nH]4)ccc32)CC1 | > 3000 |

What follows are compounds tested against Quadruplex DNA (assay: Displacement of thiazole orange from human c-Kit2 G-quadruplex DNA after 5 mins in presence of KCl by fluorescence assay).
Assay type: nucleic-acid assay
Outline: as §3

| SMILES | DC50 [nM] |
| --- | --- |
| C[N+]1(CCCCN2CCOCC2)CCN(CCCCn2c3ccc(-c4nc5ccc(N6CCOCC6)cc5[nH]4)cc3c3cc(-c4nc5ccc(N6CCOCC6)cc5[nH]4)ccc32)CC1 | > 3000 |

The compounds below were run against Quadruplex DNA (assay: Displacement of thiazole orange from human VEGF G-quadruplex DNA after 5 mins in presence of KCl by fluorescence assay).
Assay type: nucleic-acid assay
Outline: as §3

| SMILES | DC50 [nM] |
| --- | --- |
| C[N+]1(CCCCN2CCOCC2)CCN(CCCCn2c3ccc(-c4nc5ccc(N6CCOCC6)cc5[nH]4)cc3c3cc(-c4nc5ccc(N6CCOCC6)cc5[nH]4)ccc32)CC1 | > 3000 |

The compounds below were run on Calf thymus DNA (assay: Displacement of thiazole orange from calf thymus duplex DNA after 5 mins in presence of KCl by fluorescence assay).
Assay type: nucleic-acid assay, Bos taurus

| SMILES | DC50 [nM] |
| --- | --- |
| C[N+]1(CCCCN2CCOCC2)CCN(CCCCn2c3ccc(-c4nc5ccc(N6CCOCC6)cc5[nH]4)cc3c3cc(-c4nc5ccc(N6CCOCC6)cc5[nH]4)ccc32)CC1 | > 10000 |

These compounds were tested on Quadruplex DNA (assay: Binding affinity to human telomeric G-quadruplex DNA assessed as change in melting temperature in presence of KCl by CD spectroscopic method).
Assay type: nucleic-acid assay
Outline: (§4)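 CD melting of 5 µM G4 DNA in 10 mM Tris-HCl pH 7.4, 25 mM KCl, 0.1 mM EDTA. Ligand was present during folding (heating, slow cooling). Spectra 200–400 nm over 20–96 °C in 2 °C steps, buffer blank subtracted. Tm was taken from normalized ellipticity at the positive maximum (262 nm for promoter G4s). ΔTm = ligand-bound minus DNA alone; average of two independent experiments.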

| SMILES | ΔTm [°C] |
| --- | --- |
| C[N+]1(CCCCN2CCOCC2)CCN(CCCCn2c3ccc(-c4nc5ccc(N6CCOCC6)cc5[nH]4)cc3c3cc(-c4nc5ccc(N6CCOCC6)cc5[nH]4)ccc32)CC1 | 7.14 |

What follows are compounds tested on Quadruplex DNA (assay: Binding affinity to human c-Myc G-quadruplex DNA assessed as change in melting temperature in presence of KCl by CD spectroscopic method).
Assay type: nucleic-acid assay
Outline: as §4

| SMILES | ΔTm [°C] |
| --- | --- |
| C[N+]1(CCCCN2CCOCC2)CCN(CCCCn2c3ccc(-c4nc5ccc(N6CCOCC6)cc5[nH]4)cc3c3cc(-c4nc5ccc(N6CCOCC6)cc5[nH]4)ccc32)CC1 | 4.95 |

These compounds were tested on Quadruplex DNA (assay: Binding affinity to human Bcl2 G-quadruplex DNA assessed as change in melting temperature in presence of KCl by CD spectroscopic method).
Assay type: nucleic-acid assay
Outline: as §4

| SMILES | ΔTm [°C] |
| --- | --- |
| C[N+]1(CCCCN2CCOCC2)CCN(CCCCn2c3ccc(-c4nc5ccc(N6CCOCC6)cc5[nH]4)cc3c3cc(-c4nc5ccc(N6CCOCC6)cc5[nH]4)ccc32)CC1 | 3.26 |

The compounds below were run on Quadruplex DNA (assay: Binding affinity to human c-Kit1 G-quadruplex DNA assessed as change in melting temperature in presence of KCl by CD spectroscopic method).
Assay type: nucleic-acid assay
Outline: as §4

| SMILES | ΔTm [°C] |
| --- | --- |
| C[N+]1(CCCCN2CCOCC2)CCN(CCCCn2c3ccc(-c4nc5ccc(N6CCOCC6)cc5[nH]4)cc3c3cc(-c4nc5ccc(N6CCOCC6)cc5[nH]4)ccc32)CC1 | 3.58 |

Each compound was assayed on Quadruplex DNA (assay: Binding affinity to human c-Kit2 G-quadruplex DNA assessed as change in melting temperature in presence of KCl by CD spectroscopic method).
Assay type: nucleic-acid assay
Outline: as §4

| SMILES | ΔTm [°C] |
| --- | --- |
| C[N+]1(CCCCN2CCOCC2)CCN(CCCCn2c3ccc(-c4nc5ccc(N6CCOCC6)cc5[nH]4)cc3c3cc(-c4nc5ccc(N6CCOCC6)cc5[nH]4)ccc32)CC1 | 7.53 |

Each compound was assayed on Quadruplex DNA (assay: Binding affinity to human VEGF G-quadruplex DNA assessed as change in melting temperature in presence of KCl by CD spectroscopic method).
Assay type: nucleic-acid assay
Outline: as §4

| SMILES | ΔTm [°C] |
| --- | --- |
| C[N+]1(CCCCN2CCOCC2)CCN(CCCCn2c3ccc(-c4nc5ccc(N6CCOCC6)cc5[nH]4)cc3c3cc(-c4nc5ccc(N6CCOCC6)cc5[nH]4)ccc32)CC1 | 4.35 |
